According to ChEMBL document CHEMBL1122005, “Quantitative structure-activity relationships of aromatic esters of 1-methyl-4-piperidinol as analgesics” (1982):
Activity calls are given as the source filed them. No cut-off for these calls is given here.

Legend:
Mus musculus [1] = species: Mus musculus; experiment: Analgesic activity assayed with the mouse hotplate method; type: functional
Summary of the method: (§1)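 Mouse hot-plate test. Compounds were given subcutaneously as water-soluble HCl salts. The ED50 is expressed in mmol/kg, and potency is given as log(1/C), where C is the ED50 in mmol/kg.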

Mus musculus [2] = species: Mus musculus; experiment: Relative Analgesic activity of compound to the N-substituted normeperidine assayed by the mouse hotplate method; type: functional
Mus musculus [3] = species: Mus musculus; experiment: Analgesic activity of compound assayed by the mouse hotplate method was determined as log(1/C); Activity observed in 4-5 out of 10 mice tested; type: functional; summary of the method: as §1
Mus musculus [4] = species: Mus musculus; experiment: Analgesic activity of compound assayed by the mouse hotplate method was determined as log(1/C); Inactive; type: functional, organism-based
Mus musculus [5] = species: Mus musculus; experiment: Analgesic activity of compound assayed by the mouse hotplate method was determined; type: functional; summary of the method: as §1
Mus musculus [6] = species: Mus musculus; experiment: Analgesic activity of compound assayed by the mouse hotplate method was determined as ED50.; type: functional; summary of the method: as §1
Mus musculus [7] = species: Mus musculus; experiment: Relative Analgesic activity of compound to the N-methyl homologue assayed by the mouse hotplate method; type: functional

Structure (SMILES)	Log 1/C (Mus musculus [1])	further results
Cc1ccc(C(=O)OC2CCN(C)CC2)cc1	1.17	
COc1ccccc1C(=O)OC1CCN(C)CC1	1.43	
Cc1cc(C)c(C(=O)OC2CCN(C)CC2)cc1C	1.17	
Cc1ccc(C(=O)OC2CCN(C)CC2)cc1F	1.32	
Cc1cccc(C)c1C(=O)OC1CCN(C)CC1	1.27	
CN1CCC(OC(=O)c2ccc(-c3ccccc3)cc2)CC1	0.85	
CN1CCC(OC(=O)c2cccc(C#N)c2)CC1	1.39	
CCOC(=O)C1(c2ccccc2)CCN(CC)CC1		Relative activity (Mus musculus [2]): 0.5
CN1CCC(OC(=O)c2ccccc2CCc2ccccc2)CC1		Log 1/C (Mus musculus [3]): 0.86
CN1CCC(OC(=O)c2ccccc2C#N)CC1		Log 1/C (Mus musculus [4]): inactive
COc1cccc(OC)c1C(=O)OC1CCN(C)CC1	0.63	
CCOC(=O)C1(c2ccccc2)CCN(C/C=C/c2ccccc2)CC1		Relative activity (Mus musculus [2]): 40
CN1CCC(OC(=O)c2ccc(F)cc2)CC1	1.38	
COc1cccc(C(=O)OC2CCN(C)CC2)c1	1.67	
CN1CCC(OC(=O)c2ccccc2)CC1	1.43	
CN1CCC(OC(=O)c2cc(I)cc(I)c2I)CC1		Log 1/C (Mus musculus [4]): inactive
Cc1[nH]c(C)c(C(=O)OC2CCN(C)CC2)c1C		Log 1/C (Mus musculus [5]): 1.87; ED50 (Mus musculus [6]): 4.9 mg/kg; Relative activity (Mus musculus [7]): 1
CCOC(=O)C1(c2ccccc2)CCN(Cc2ccccc2)CC1		Relative activity (Mus musculus [2]): <0.5
CN1CCC(OC(=O)c2ccccc2[N+](=O)[O-])CC1	1.48	
CN1CCC(OC(=O)c2ccc([N+](=O)[O-])cc2)CC1	1.14	
CCOC(=O)C1(c2ccccc2)CCN(CCCCc2ccccc2)CC1		Relative activity (Mus musculus [2]): 2.8
CN1CCC(OC(=O)c2ccc(Cl)c(Cl)c2)CC1	1.08	

Structure (SMILES)	Log 1/C (Mus musculus [1])	further results
Oc1ccc2c3c1O[C@H]1[C@@H](O)C=CC4(CC2)CN(CCc2ccccc2)CCC314 (some centres undefined)		Relative activity (Mus musculus [7]): 6
COc1cc(C(=O)OC2CCN(C)CC2)ccc1C	1.4	
CN1CCC(OC(=O)c2ccccc2Cl)CC1	1.25	
COc1cc(C(=O)OC2CCN(C)CC2)cc(OC)c1OC	1.35	
CN1CCC(OC(=O)c2cccc(O)c2)CC1	1.21	
CCN1CCC23c4c5ccc(O)c4O[C@H]2[C@@H](O)C=CC3(CC5)C1 (some centres undefined)		Relative activity (Mus musculus [7]): <0.1
CN1CCC(OC(=O)c2ccccc2C(F)(F)F)CC1	1.49	
CN1CCC(OC(=O)c2ccc(I)cc2)CC1		Log 1/C (Mus musculus [4]): inactive
Oc1ccc2c3c1O[C@H]1[C@@H](O)C=CC4(CC2)CN(CCCCc2ccccc2)CCC314 (some centres undefined)		Relative activity (Mus musculus [2]): 0.3
CN1CCC(OC(=O)c2cccc(F)c2)CC1	1.26	
CN1CCC(OC(=O)c2ccccc2F)CC1	1.41	
Cc1ccccc1C(=O)OC1CCN(C)CC1	1.48	
COc1cc(OC)cc(C(=O)OC2CCN(C)CC2)c1	1.53	
Cc1[nH]c(C)c(C(=O)OC2CCN(Cc3ccccc3)CC2)c1C		ED50 (Mus musculus [6]): 6.3 mg/kg; Relative activity (Mus musculus [7]): 0.8
CN1CCC23c4c5ccc(O)c4O[C@H]2[C@@H](O)C=CC3(CC5)C1 (some centres undefined)		Relative activity (Mus musculus [7]): 1
CN1CCC(OC(=O)c2ccc(C#N)cc2)CC1	1.65	
CN1CCC(OC(=O)c2ccc(Cl)cc2)CC1	1.11	
CCOC(=O)C1(c2ccccc2)CCN(C)CC1 [MEPERIDINE]		Relative activity (Mus musculus [7]): 1
CN1CCC(OC(=O)c2ccc3c(c2)OCO3)CC1	1.61	
CCOC(=O)C1(c2ccccc2)CCN(CCc2ccccc2)CC1 [PHENERIDINE]		Relative activity (Mus musculus [2]): 2.6
CN1CCC(OC(=O)c2ccccc2-c2ccccc2)CC1		Log 1/C (Mus musculus [3]): 1.52
COc1cccc(C(=O)OC2CCN(C)CC2)c1OC	1.55	

Structure (SMILES)	Log 1/C (Mus musculus [1])	further results
Cc1cccc(C(=O)OC2CCN(C)CC2)c1		Log 1/C (Mus musculus [4]): inactive
COc1ccc(C(=O)OC2CCN(C)CC2)cc1OC	1.91	
CN1CCC(OC(=O)c2ccc(C(C)(C)C)cc2)CC1	1.13	
Cc1cc(C)cc(C(=O)OC2CCN(C)CC2)c1	1.07	
Oc1ccc2c3c1O[C@H]1[C@@H](O)C=CC4(CC2)CN(Cc2ccccc2)CCC314 (some centres undefined)		Relative activity (Mus musculus [7]): <0.1
Oc1ccc2c3c1O[C@H]1[C@@H](O)C=CC4(CC2)CN(C/C=C/c2ccccc2)CCC314 (some centres undefined)		Relative activity (Mus musculus [2]): <0.1
CCc1ccccc1C(=O)OC1CCN(C)CC1		Log 1/C (Mus musculus [3]): 1.15
CN1CCC(OC(=O)c2ccccc2Br)CC1	1.21	
CCN1CCC(OC(=O)c2c(C)[nH]c(C)c2C)CC1		ED50 (Mus musculus [6]): 10.4 mg/kg; Relative activity (Mus musculus [7]): 0.5
Cc1ccc(C(=O)OC2CCN(C)CC2)cc1C		Log 1/C (Mus musculus [3]): 1.15
Cc1ccc(C)c(C(=O)OC2CCN(C)CC2)c1	1.36	
CN1CCC(OC(=O)c2ccccc2Oc2ccccc2)CC1		Log 1/C (Mus musculus [3]): 1.24
COc1cc(OC)c(C(=O)OC2CCN(C)CC2)c(OC)c1	1.47	
CCOc1ccccc1C(=O)OC1CCN(C)CC1		Log 1/C (Mus musculus [3]): 1.18
CCOc1ccc(C(=O)OC2CCN(C)CC2)cc1	1.72	
CN1CCC(OC(=O)c2ccccc2Cc2ccccc2)CC1	1.28	
CCCCOc1ccc(C(=O)OC2CCN(C)CC2)cc1	1.58	
COc1ccc(C(=O)OC2CCN(C)CC2)cc1	1.43	
Cc1[nH]c(C)c(C(=O)OC2CCN(CCc3ccccc3)CC2)c1C		ED50 (Mus musculus [6]): 20 mg/kg; Relative activity (Mus musculus [7]): 0.3
Cc1cc(C)c(C(=O)OC2CCN(C)CC2)c(C)c1	1.55	
